Laboratory results: ChEMBL document CHEMBL4373711, “Development of 3,5-Dinitrophenyl-Containing 1,2,4-Triazoles and Their Trifluoromethyl Analogues as Highly Efficient Antitubercular Agents Inhibiting Decaprenylphosphoryl-β-d-ribofuranose 2'-Oxidase” (J Med Chem, 2019)
Values after ≈ are worked out from the molar mass of the structure shown. Active and inactive are the calls of the source. The rule behind the calls is not given here.

Assays:
[1] = test system: Mycobacterium kansasii; experiment: Antimycobacterial activity against Mycobacterium kansasii CNCTC My 235/80 after 21 days; assay type: functional; details: CNCTC My 235/80, 504 h
Outline: (§1)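 Microdilution in Šula's semisynthetic medium; compounds in DMSO at 32–0.03 µM. Inoculum from 1.0 McFarland suspension diluted 10-4. […] Isoniazid and rifampicin as reference drugs.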

[2] = test system: Escherichia coli; experiment: Antibacterial activity against Escherichia coli ATCC 25922 CCM 3954 at highest concentration measured after 24 to 48 hrs by alamar blue dye based broth microdilution assay; assay type: functional, organism-based
[3] = test system: Candida albicans; experiment: Antifungal activity against Candida albicans ATCC 24433 CCM 8320 at highest concentration measured after 24 to 48 hrs by alamar blue dye based broth microdilution assay; assay type: functional, organism-based
[4] = test system: Staphylococcus epidermidis; experiment: Antibacterial activity against Staphylococcus epidermidis at highest concentration measured after 24 to 48 hrs by alamar blue dye based broth microdilution assay; assay type: functional, organism-based
[5] = test system: Mycobacterium kansasii; experiment: Antimycobacterial activity against Mycobacterium kansasii CNCTC My 235/80 after 7 days; assay type: functional; details: CNCTC My 235/80, 168 h; outline: as §1
[6] = test system: Mycobacterium avium; experiment: Antimycobacterial activity against Mycobacterium avium CNCTC My 330/88 after 21 days; assay type: functional; details: CNCTC My 330/88, 504 h
Outline: (§2)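 M. avium was tested by microdilution in Šula's semisynthetic medium, with compounds dissolved in DMSO and serially diluted from 1000 down to 1. Inoculum was a 1.0 McFarland suspension diluted 10-5. Plates were incubated at 37 °C and read at 14 and 21 days. […] Isoniazid and rifampicin served as standards.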

[7] = test system: Staphylococcus aureus; experiment: Antibacterial activity against Staphylococcus aureus subsp. aureus ATCC 29213 CCM 4223 at highest concentration measured after 24 to 48 hrs by alamar blue dye based broth microdilution assay; assay type: functional, organism-based
[8] = test system: Mycobacterium avium; experiment: Antimycobacterial activity against Mycobacterium avium CNCTC My 330/88 after 14 days; assay type: functional; details: CNCTC My 330/88, 336 h; outline: as §2
[9] = test system: Staphylococcus aureus; experiment: Antibacterial activity against methicillin-resistant Staphylococcus aureus subsp. aureus ATCC 43300 CCM 4750 at highest concentration measured after 24 to 48 hrs by alamar blue dye based broth microdilution assay; assay type: functional, organism-based
[10] = test system: Pseudomonas aeruginosa; experiment: Antibacterial activity against Pseudomonas aeruginosa ATCC 27853 CCM 3955 at highest concentration measured after 24 to 48 hrs by alamar blue dye based broth microdilution assay; assay type: functional, organism-based
[11] = test system: Mycobacterium tuberculosis; experiment: Antimycobacterial activity against Mycobacterium tuberculosis H37Rv CNCTC My 331/88 after 21 days; assay type: functional; details: H37Rv CNCTC My 331/88, 504 h
Outline: (§3)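 M. tuberculosis strains (H37Rv and clinical MDR/XDR isolates) tested by microdilution in Šula's semisynthetic medium. Compounds were dissolved in DMSO and tested at 32 to 0.03 µM in twofold steps. Inoculum was a 1.0 McFarland suspension diluted 10-3. Plates were incubated at 37 °C and read at 14 and 21 days.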

[12] = test system: Candida parapsilosis; experiment: Antifungal activity against Candida parapsilosis ATCC 22019 CCM 8260 at highest concentration measured after 24 to 48 hrs by alamar blue dye based broth microdilution assay; assay type: functional, organism-based
[13] = test system: Aspergillus fumigatus; experiment: Antifungal activity against Aspergillus fumigatus ATCC 204305 at highest concentration measured after 24 to 48 hrs by alamar blue dye based broth microdilution assay; assay type: functional, organism-based
[14] = test system: Lichtheimia corymbifera; experiment: Antifungal activity against Lichtheimia corymbifera CCM 8077 at highest concentration measured after 24 to 48 hrs by alamar blue dye based broth microdilution assay; assay type: functional, organism-based
[15] = test system: Mycobacterium tuberculosis; experiment: Antimycobacterial activity against Mycobacterium tuberculosis H37Rv CNCTC My 331/88 after 14 days; assay type: functional; details: H37Rv CNCTC My 331/88, 336 h; outline: as §3
[16] = test system: Pichia kudriavzevii; experiment: Antifungal activity against Candida krusei ATCC 6258 CCM8271 at highest concentration measured after 24 to 48 hrs by alamar blue dye based broth microdilution assay; assay type: functional, organism-based
[17] = test system: Aspergillus flavus; experiment: Antifungal activity against Aspergillus flavus CCM 8363 at highest concentration measured after 24 to 48 hrs by alamar blue dye based broth microdilution assay; assay type: functional, organism-based
[18] = test system: Trichophyton interdigitale; experiment: Antifungal activity against Trichophyton interdigitale ATCC 9533 CCM 8377 at highest concentration measured after 72 to 120 hrs by alamar blue dye based broth microdilution assay; assay type: functional
[19] = test system: Enterococcus faecalis; experiment: Antibacterial activity against Enterococcus faecalis ATCC 29212 CCM 4224 at highest concentration measured after 24 to 48 hrs by alamar blue dye based broth microdilution assay; assay type: functional, organism-based
[20] = test system: Mycobacterium kansasii; experiment: Antimycobacterial activity against Mycobacterium kansasii CNCTC My 235/80 after 14 days; assay type: functional; details: CNCTC My 235/80, 336 h; outline: as §1
[21] = molecular target: T1, Decaprenylphosphoryl-beta-D-ribose oxidase (Mycobacterium tuberculosis (strain ATCC 25618 / H37Rv)) (UniProt P9WJF1); experiment: Inhibition of DprE1 in Mycobacterium tuberculosis H37Rv assessed as accumulation of trehalose dimycolates at 10 times MIC measured after 24 hrs in presence of [14C]-acetate by TLC-based autoradiography
T1 sequence (whole entry): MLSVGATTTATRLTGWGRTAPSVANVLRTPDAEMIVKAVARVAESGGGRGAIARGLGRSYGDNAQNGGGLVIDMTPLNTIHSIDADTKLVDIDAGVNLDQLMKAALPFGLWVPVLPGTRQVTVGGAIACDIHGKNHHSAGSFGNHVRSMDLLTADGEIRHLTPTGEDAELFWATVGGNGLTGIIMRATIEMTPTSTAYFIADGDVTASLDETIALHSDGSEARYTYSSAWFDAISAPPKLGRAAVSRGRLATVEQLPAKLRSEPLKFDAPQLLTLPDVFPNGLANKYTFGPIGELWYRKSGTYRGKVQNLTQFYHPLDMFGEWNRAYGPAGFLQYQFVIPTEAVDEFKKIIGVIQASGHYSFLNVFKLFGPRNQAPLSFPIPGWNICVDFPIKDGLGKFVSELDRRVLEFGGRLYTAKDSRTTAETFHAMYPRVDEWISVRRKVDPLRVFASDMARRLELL
Outline: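 M. tuberculosis H37Rv cultures were exposed to compound at final 10× or 100× MIC, or to DMSO, together with [14C]-acetate at 1 µCi/ml final. After 24 h, lipids were extracted in CHCl3/CH3OH (2:1) for 2 h at 65 °C and given two Folch washes. Extracts were run on TLC in CHCl3/CH3OH/H2O (20:4:0.5), then autoradiographed for 7 days at -80 °C.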

[22] = test system: Mycobacterium tuberculosis; experiment: Antimycobacterial activity against XDR Mycobacterium tuberculosis Praha 131 after 21 days; assay type: functional; details: Praha 131, 504 h; outline: as §3
[23] = test system: Serratia marcescens; experiment: Antibacterial activity against Serratia marcescens at highest concentration measured after 24 to 48 hrs by alamar blue dye based broth microdilution assay; assay type: functional, organism-based
[24] = test system: Candida tropicalis; experiment: Antifungal activity against Candida tropicalis ATCC 750 CCM 8264 at highest concentration measured after 24 to 48 hrs by alamar blue dye based broth microdilution assay; assay type: functional, organism-based

SMILES: CCCCCCn1c(SCc2cc([N+](=O)[O-])cc([N+](=O)[O-])c2)nnc1-c1ccccc1
- MIC99 [1]: 2 µM (≈ 0.883 µg/mL)
- Activity [2]: inactive
- Activity [3]: inactive
- Activity [4]: inactive
- MIC99 [5]: 1 µM (≈ 0.442 µg/mL)
- MIC99 [6]: 250 µM (≈ 110 µg/mL)
- Activity [7]: inactive
- MIC99 [8]: 250 µM (≈ 110 µg/mL)
- Activity [9]: inactive
- Activity [10]: inactive
- MIC99 [11]: 2 µM (≈ 0.883 µg/mL)
- Activity [12]: inactive
- Activity [13]: inactive
- Activity [14]: inactive
- MIC99 [15]: 1 µM (≈ 0.442 µg/mL)
- Activity [16]: inactive
- Activity [17]: inactive
- Activity [18]: inactive
- Activity [19]: inactive
- MIC99 [20]: 1 µM (≈ 0.442 µg/mL)
- inhibition [21]: inactive
- MIC99 [22]: 4 µM (≈ 1.77 µg/mL)
- Activity [23]: inactive
- Activity [24]: inactive

SMILES: COc1ccc(CSc2nnc(-c3cc([N+](=O)[O-])cc([N+](=O)[O-])c3)n2Cc2ccccc2)cc1
- MIC99 [1]: 0.03 µM (≈ 0.0143 µg/mL)
- Activity [2]: inactive
- Activity [3]: inactive
- Activity [4]: inactive
- MIC99 [5]: 0.03 µM (≈ 0.0143 µg/mL)
- MIC99 [6]: 62 µM (≈ 29.6 µg/mL)
- Activity [7]: inactive
- MIC99 [8]: 62 µM (≈ 29.6 µg/mL)
- Activity [9]: inactive
- Activity [10]: inactive
- MIC99 [11]: 0.03 µM (≈ 0.0143 µg/mL)
- Activity [12]: inactive
- Activity [13]: inactive
- Activity [14]: inactive
- MIC99 [15]: 0.03 µM (≈ 0.0143 µg/mL)
- Activity [16]: inactive
- Activity [17]: inactive
- Activity [18]: inactive
- Activity [19]: inactive
- MIC99 [20]: 0.03 µM (≈ 0.0143 µg/mL)
- inhibition [21]: inactive
- MIC99 [22]: 0.03 µM (≈ 0.0143 µg/mL)
- Activity [23]: inactive
- Activity [24]: inactive

SMILES: O=[N+]([O-])c1cc(-c2nnc(SCc3ccccc3)n2Cc2ccccc2)cc([N+](=O)[O-])c1
- MIC99 [1]: 0.03 µM (≈ 0.0134 µg/mL)
- Activity [2]: inactive
- Activity [3]: inactive
- Activity [4]: inactive
- MIC99 [5]: 0.03 µM (≈ 0.0134 µg/mL)
- MIC99 [6]: 125 µM (≈ 55.9 µg/mL)
- Activity [7]: inactive
- MIC99 [8]: 125 µM (≈ 55.9 µg/mL)
- Activity [9]: inactive
- Activity [10]: inactive
- MIC99 [11]: 0.03 µM (≈ 0.0134 µg/mL)
- Activity [12]: inactive
- Activity [13]: inactive
- Activity [14]: inactive
- MIC99 [15]: 0.03 µM (≈ 0.0134 µg/mL)
- Activity [16]: inactive
- Activity [17]: inactive
- Activity [18]: inactive
- Activity [19]: inactive
- MIC99 [20]: 0.03 µM (≈ 0.0134 µg/mL)
- inhibition [21]: inactive
- MIC99 [22]: 0.03 µM (≈ 0.0134 µg/mL)
- Activity [23]: inactive
- Activity [24]: inactive

SMILES: O=[N+]([O-])c1cc(-c2nnc(SCc3ccccc3)n2Cc2ccccc2)cc(C(F)(F)F)c1
- MIC99 [1]: 0.03 µM (≈ 0.0141 µg/mL)
- Activity [2]: inactive
- Activity [3]: inactive
- Activity [4]: inactive
- MIC99 [5]: 0.03 µM (≈ 0.0141 µg/mL)
- MIC99 [6]: 250 µM (≈ 118 µg/mL)
- Activity [7]: inactive
- MIC99 [8]: 250 µM (≈ 118 µg/mL)
- Activity [9]: inactive
- Activity [10]: inactive
- MIC99 [11]: 0.03 µM (≈ 0.0141 µg/mL)
- Activity [12]: inactive
- Activity [13]: inactive
- Activity [14]: inactive
- MIC99 [15]: 0.03 µM (≈ 0.0141 µg/mL)
- Activity [16]: inactive
- Activity [17]: inactive
- Activity [18]: inactive
- Activity [19]: inactive
- MIC99 [20]: 0.03 µM (≈ 0.0141 µg/mL)
- inhibition [21]: Active
- MIC99 [22]: 0.06 µM (≈ 0.0282 µg/mL)
- Activity [23]: inactive
- Activity [24]: inactive

SMILES: COc1ccc(CSc2nnc(-c3cc([N+](=O)[O-])cc(C(F)(F)F)c3)n2Cc2ccccc2)cc1
- MIC99 [1]: 0.5 µM (≈ 0.25 µg/mL)
- Activity [2]: inactive
- Activity [3]: inactive
- Activity [4]: inactive
- MIC99 [5]: 0.5 µM (≈ 0.25 µg/mL)
- MIC99 [6]: 250 µM (≈ 125 µg/mL)
- Activity [7]: inactive
- MIC99 [8]: 250 µM (≈ 125 µg/mL)
- Activity [9]: inactive
- Activity [10]: inactive
- MIC99 [11]: 0.5 µM (≈ 0.25 µg/mL)
- Activity [12]: inactive
- Activity [13]: inactive
- Activity [14]: inactive
- MIC99 [15]: 0.5 µM (≈ 0.25 µg/mL)
- Activity [16]: inactive
- Activity [17]: inactive
- Activity [18]: inactive
- Activity [19]: inactive
- MIC99 [20]: 0.5 µM (≈ 0.25 µg/mL)
- inhibition [21]: Active
- MIC99 [22]: 1 µM (≈ 0.501 µg/mL)
- Activity [23]: inactive
- Activity [24]: inactive

SMILES: COc1ccc(Cn2c(SCc3cc([N+](=O)[O-])cc([N+](=O)[O-])c3)nnc2-c2ccccc2)cc1
- MIC99 [1]: 2 µM (≈ 0.955 µg/mL)
- Activity [2]: inactive
- Activity [3]: inactive
- Activity [4]: inactive
- MIC99 [5]: 1 µM (≈ 0.478 µg/mL)
- MIC99 [6]: 250 µM (≈ 119 µg/mL)
- Activity [7]: inactive
- MIC99 [8]: 250 µM (≈ 119 µg/mL)
- Activity [9]: inactive
- Activity [10]: inactive
- MIC99 [11]: 2 µM (≈ 0.955 µg/mL)
- Activity [12]: inactive
- Activity [13]: inactive
- Activity [14]: inactive
- MIC99 [15]: 1 µM (≈ 0.478 µg/mL)
- Activity [16]: inactive
- Activity [17]: inactive
- Activity [18]: inactive
- Activity [19]: inactive
- MIC99 [20]: 2 µM (≈ 0.955 µg/mL)
- inhibition [21]: inactive
- MIC99 [22]: 4 µM (≈ 1.91 µg/mL)
- Activity [23]: inactive
- Activity [24]: inactive
